These results are taken from publication PMC11166183 (Inorganic chemistry, 2024).

pEC50: −log10 of the molar value. Like-named read-outs stand apart in the source and are kept apart here. Where only a bound is given, the exact number is not on record here.

The test system of series [1] is SK-MEL-28 cells. In words: Dark cytotoxicity and photocytotoxicity in normoxia, resazurin cell viability. The class given is cell-based, human. A digest of the protocol:
(§1)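 Cells adhered 3–5 h at 37°C, then were dosed at 1 nM to 300 μM. After a 13–22 h DLI, light plates received 100 J cm−2 of broadband visible (400–700 nm, 21 mW cm−2), green (523 nm) or red (633 nm, ±2.5 nm, 18 mW cm−2) light. Dark plates stayed incubated. Viability was read by resazurin after 24 h at 37°C. EC50 came from sigmoidal fits; PI = dark EC50/light EC50.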
On the technique in general: The colour change of resazurin is a common sign of viable cells or microbes.

Another series relates to A549 cells. The description is as above. The class given is cell-based, human. The procedure, abridged:
as §1

A short description of series [2]: Lipophilicity by shake-flask method. The class given is physicochemical. Conditions: chloride salts, 1-octanol / 10 mM phosphate buffer pH 7.4.
In series [3] the test system is SK-MEL-28 cells. Description: Dark cytotoxicity and photocytotoxicity in hypoxia. The series is classed as cell-based, human. The following applies: hypoxia 1% O2, regardless of light treatment. A digest of the protocol: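 Cells were moved to a 1% O2 chamber for 2–3 h after adhesion, then dosed (1 nM to 300 μM). After an 18 h DLI, dissolved O2 was checked by optical probe. Light plates were sealed with low-permeability film and illuminated outside the chamber (~1.5 h). All plates were then held in normoxia (37°C, 5% CO2) for 20–23 h before resazurin read-out. EC50 came from sigmoidal fits; PI = dark/light ratio. Each run was done in triplicate.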

Where [4] appears, read: any light condition (visible, 523 nm, 633 nm; 100 J cm−2), normoxia.
[5] abbreviates: read-out: dark EC50, no light, normoxia.

As for “rac-[Ru(4,4′-btfmb)2(IP-2T)](Cl)2 [Ru-2T]”, the “drop in activity with green light versus visible light” value in the series on SK-MEL-28 cells [1] (523 nm vs visible, normoxia) was found to be 3 fold. Besides, the “PI (dark EC50 / green EC50)” value in the series with SK-MEL-28 cells [1] (523 nm, 100 J cm−2, normoxia, representative replicate (repeat 0)) was 91. Besides, the pEC50 in the series on SK-MEL-28 cells [1] (read-out: green EC50, 523 nm, 100 J cm−2, normoxia, representative replicate (repeat 0)) is 5.72; in the series with A549 cells (read-out: visible EC50, visible light 400–700 nm, 100 J cm−2, normoxia) it was 5.86. In the series on SK-MEL-28 cells [1] (visible light, normoxia), the “enhancement in visible photocytotoxicity relative to Ru-1T” value turned out to be 36 fold. The “PI (dark EC50 / visible EC50)” value in the series with A549 cells (visible light 400–700 nm, 100 J cm−2, normoxia) is reported as 127. In addition, in series [2], the “log Do/w” value is given as “positive”.
As for “rac-[Ru(4,4′-btfmb)3](Cl)2 [[Ru(4,4′-btfmb)3]^2+, reference compound]”, the photocytotoxic activity result with SK-MEL-28 cells [1] (setting [4]) and in the series on A549 cells (setting [4]) was “inactive” in each case. Also, the pEC50 in the series on SK-MEL-28 cells [1] (setting [5]) and in the series with A549 cells (setting [5]) was < 3.52 in each case. The photocytotoxic effect result in the series with SK-MEL-28 cells [3] is “no photocytotoxic effect”.

As a reminder, the pEC50 is the EC50 on a negative log10 scale, so that one unit is a factor of ten.
